According to paper PMC3048909 (Journal of medicinal chemistry, 2011):
Like-named read-outs stand apart in the source and are kept apart here.

Experiments:
human DAT [1] = molecular target: T1, human DAT (Homo sapiens, UniProt Q01959); conditions: HEK-293 cells, mean ± standard error; cited from earlier work
[2] = system: nicotine-induced antinociception (hot-plate); conditions: mice, antagonism of acute nicotine; parentheses: confidence limits; cited from earlier work
[3] = system: nicotine-induced hypothermia; conditions: mice, antagonism of acute nicotine; parentheses: confidence limits; cited from earlier work
[4] = system: nicotine-induced antinociception (tail-flick); conditions: mice, antagonism of acute nicotine; parentheses: confidence limits; cited from earlier work
[5] = system: nicotine-induced locomotor depression; conditions: mice, antagonism of acute nicotine; parentheses: confidence limits; cited from earlier work
[6] = system: nicotine-induced hypothermia; assay: Blockade of nicotine-induced hypothermia; format: in vivo, mice; conditions: for ED50: Mus musculus, read-out: AD50 Hypothermia
In short: (§1)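 Male ICR mice (20–25 g) were given the test compound to block the acute effects of nicotine. Dose-response curves used at least four doses of test compound, with at least eight mice per dose group. Results are AD50 (mg/kg) with confidence limits, or % effect at the highest dose tested.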

[7] = molecular target: α1*-nAChR (muscle-type α1β1γδ-nAChR) (Homo sapiens, UniProt P02708+P07510+P11230+Q07001); assay: 86Rb+ efflux assay of nAChR function; format: cell-based
[8] = system: nicotine-induced antinociception (hot-plate); assay: Blockade of nicotine-induced antinociception, hot-plate test; format: in vivo, mice; conditions: for ED50: Mus musculus, read-out: AD50 Hot-plate
In short: as §1

[9] = system: nicotine-induced locomotor depression; assay: Blockade of nicotine-induced locomotor depression; format: in vivo, mice; conditions: for ED50: Mus musculus, read-out: AD50 Locomotion; for AD50 Locomotion: mice, antagonism of acute nicotine, parentheses: confidence limits
In short: as §1

[10] = system: nicotine-induced antinociception (tail-flick); assay: Blockade of nicotine-induced antinociception, tail-flick test; format: in vivo, mice; conditions: for ED50: Mus musculus, read-out: AD50 Tail-flick; for AD50 Tail-flick: mice, antagonism of acute nicotine, parentheses: confidence limits; for More potent in the tail-flick test: relative to (S,S)-4a
In short: as §1

nicotine-induced CPP [11] = conditions: mice, blockade of nicotine-induced CPP; cited from earlier work
α4β2-nAChR = α4β2-nAChR (Homo sapiens, UniProt P17787+P43681); assay: 86Rb+ efflux assay of nAChR function; format: cell-based
α4β2-nAChR, sequence (P43681 29-627 limits assumed): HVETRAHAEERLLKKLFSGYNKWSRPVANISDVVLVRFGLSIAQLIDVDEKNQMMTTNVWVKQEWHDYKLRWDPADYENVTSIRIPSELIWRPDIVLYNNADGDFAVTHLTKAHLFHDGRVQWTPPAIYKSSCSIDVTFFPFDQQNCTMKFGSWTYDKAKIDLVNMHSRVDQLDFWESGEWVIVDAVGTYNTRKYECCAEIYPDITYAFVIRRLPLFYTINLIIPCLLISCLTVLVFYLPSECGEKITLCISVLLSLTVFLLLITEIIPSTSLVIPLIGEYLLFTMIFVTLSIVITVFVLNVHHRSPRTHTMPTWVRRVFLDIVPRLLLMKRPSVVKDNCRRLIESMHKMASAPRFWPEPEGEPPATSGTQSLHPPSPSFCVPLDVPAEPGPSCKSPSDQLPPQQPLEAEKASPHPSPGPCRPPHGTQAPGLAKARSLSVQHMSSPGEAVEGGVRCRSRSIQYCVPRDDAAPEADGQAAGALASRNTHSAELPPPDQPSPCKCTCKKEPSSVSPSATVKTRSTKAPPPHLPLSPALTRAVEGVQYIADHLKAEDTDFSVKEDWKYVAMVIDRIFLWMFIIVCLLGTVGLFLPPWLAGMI
α4β2-nAChR, sequence (P17787 26-502): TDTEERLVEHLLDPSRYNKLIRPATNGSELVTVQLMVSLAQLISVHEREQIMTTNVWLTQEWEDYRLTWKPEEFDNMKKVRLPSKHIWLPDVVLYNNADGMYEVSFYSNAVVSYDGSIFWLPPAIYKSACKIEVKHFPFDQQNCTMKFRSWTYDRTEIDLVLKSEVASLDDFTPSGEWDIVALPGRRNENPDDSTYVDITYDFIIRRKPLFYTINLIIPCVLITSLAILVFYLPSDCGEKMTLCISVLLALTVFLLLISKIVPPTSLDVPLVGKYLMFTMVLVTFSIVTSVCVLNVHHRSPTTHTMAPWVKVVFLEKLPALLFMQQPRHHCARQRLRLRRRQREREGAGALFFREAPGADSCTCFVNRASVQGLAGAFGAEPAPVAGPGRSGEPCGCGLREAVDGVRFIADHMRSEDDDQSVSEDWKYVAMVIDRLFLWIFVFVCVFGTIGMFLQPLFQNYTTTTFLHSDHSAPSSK

α3β4*-nAChR = α3β4*-nAChR (Homo sapiens, UniProt P30926+P32297); assay: 86Rb+ efflux assay of nAChR function; format: cell-based
α3β4*-nAChR, sequence (P32297 32-505): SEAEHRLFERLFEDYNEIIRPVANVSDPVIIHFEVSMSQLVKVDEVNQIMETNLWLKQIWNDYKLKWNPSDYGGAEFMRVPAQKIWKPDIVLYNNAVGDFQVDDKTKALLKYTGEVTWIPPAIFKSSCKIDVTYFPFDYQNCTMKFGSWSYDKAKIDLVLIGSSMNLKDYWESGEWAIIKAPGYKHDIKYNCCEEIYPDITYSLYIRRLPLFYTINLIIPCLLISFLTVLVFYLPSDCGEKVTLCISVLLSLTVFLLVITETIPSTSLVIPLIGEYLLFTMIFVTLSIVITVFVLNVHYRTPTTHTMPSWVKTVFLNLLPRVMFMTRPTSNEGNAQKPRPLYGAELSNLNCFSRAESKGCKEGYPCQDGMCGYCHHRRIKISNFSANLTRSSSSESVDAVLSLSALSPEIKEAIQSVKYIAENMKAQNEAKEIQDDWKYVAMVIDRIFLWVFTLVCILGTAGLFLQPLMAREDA
α3β4*-nAChR, sequence (P30926 22-498): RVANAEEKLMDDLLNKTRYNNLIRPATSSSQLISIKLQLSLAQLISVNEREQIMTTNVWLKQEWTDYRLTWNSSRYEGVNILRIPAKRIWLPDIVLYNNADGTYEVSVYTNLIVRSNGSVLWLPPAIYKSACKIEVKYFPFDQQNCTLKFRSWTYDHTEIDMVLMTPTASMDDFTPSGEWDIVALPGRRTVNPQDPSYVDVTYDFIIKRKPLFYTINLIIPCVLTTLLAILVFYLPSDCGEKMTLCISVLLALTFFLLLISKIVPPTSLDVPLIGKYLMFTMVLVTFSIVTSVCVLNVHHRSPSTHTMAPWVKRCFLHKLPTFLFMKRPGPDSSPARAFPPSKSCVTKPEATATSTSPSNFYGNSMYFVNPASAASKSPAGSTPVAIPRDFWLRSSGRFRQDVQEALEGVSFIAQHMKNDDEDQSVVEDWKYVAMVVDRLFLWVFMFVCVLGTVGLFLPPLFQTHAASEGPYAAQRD

α4β4-nAChR = α4β4-nAChR (Homo sapiens, UniProt P30926+P43681); assay: 86Rb+ efflux assay of nAChR function; format: cell-based
α4β4-nAChR, sequence (P43681 29-627 limits assumed): as the sequence (P43681 29-627 limits assumed) above
α4β4-nAChR, sequence (P30926 22-498): as the sequence (P30926 22-498) above

human SERT = human SERT (Homo sapiens, UniProt P31645); assay: [3H]5HT uptake inhibition, HEK-293 cells expressing human SERT; format: cell-based; conditions: relative to (S,S)-5a
human SERT, sequence (P31645 whole entry): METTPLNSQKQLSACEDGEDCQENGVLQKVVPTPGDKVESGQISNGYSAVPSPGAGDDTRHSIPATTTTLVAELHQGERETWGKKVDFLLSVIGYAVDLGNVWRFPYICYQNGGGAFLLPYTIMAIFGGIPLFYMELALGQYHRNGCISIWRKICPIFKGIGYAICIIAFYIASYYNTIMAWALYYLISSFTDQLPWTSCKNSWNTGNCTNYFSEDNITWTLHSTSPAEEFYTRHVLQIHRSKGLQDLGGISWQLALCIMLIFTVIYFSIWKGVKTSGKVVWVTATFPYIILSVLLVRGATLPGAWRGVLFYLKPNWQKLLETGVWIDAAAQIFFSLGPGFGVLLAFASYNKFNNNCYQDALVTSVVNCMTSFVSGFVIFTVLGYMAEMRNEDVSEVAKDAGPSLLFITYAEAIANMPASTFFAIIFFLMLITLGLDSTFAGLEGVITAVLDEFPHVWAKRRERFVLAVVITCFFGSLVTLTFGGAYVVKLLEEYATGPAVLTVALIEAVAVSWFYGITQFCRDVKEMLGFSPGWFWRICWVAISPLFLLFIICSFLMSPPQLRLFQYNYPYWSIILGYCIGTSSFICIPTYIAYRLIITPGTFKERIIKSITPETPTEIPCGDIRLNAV

human DAT [12] = molecular target: T1, human DAT; assay: [3H]DA uptake inhibition, HEK-293 cells expressing human DAT; format: cell-based; conditions: for Increase in potency for inhibition of DA uptake: relative to (S,S)-5a
human NET = human NET (Homo sapiens, UniProt P23975); assay: [3H]NE uptake inhibition, HEK-293 cells expressing human NET; format: cell-based
human NET, sequence (P23975 whole entry): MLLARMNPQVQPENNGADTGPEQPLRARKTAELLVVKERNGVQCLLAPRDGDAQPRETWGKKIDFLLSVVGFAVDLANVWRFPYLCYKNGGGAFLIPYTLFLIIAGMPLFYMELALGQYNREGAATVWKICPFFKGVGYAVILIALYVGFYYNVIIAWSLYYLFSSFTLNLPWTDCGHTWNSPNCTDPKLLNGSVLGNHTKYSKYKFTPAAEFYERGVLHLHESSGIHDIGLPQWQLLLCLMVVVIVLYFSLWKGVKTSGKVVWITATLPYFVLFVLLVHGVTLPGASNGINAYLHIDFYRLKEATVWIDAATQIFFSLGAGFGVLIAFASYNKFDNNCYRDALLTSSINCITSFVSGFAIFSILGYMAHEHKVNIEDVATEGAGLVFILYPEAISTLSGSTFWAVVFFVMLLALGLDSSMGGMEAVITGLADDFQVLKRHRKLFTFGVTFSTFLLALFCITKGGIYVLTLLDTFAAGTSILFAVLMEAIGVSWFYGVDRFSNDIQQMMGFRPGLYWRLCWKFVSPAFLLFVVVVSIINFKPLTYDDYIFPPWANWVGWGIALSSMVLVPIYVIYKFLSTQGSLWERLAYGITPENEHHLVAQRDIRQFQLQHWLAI

nicotine-induced CPP [13] = assay: Blockade of nicotine-induced conditioned place preference; format: in vivo, mice; conditions: for AD50 CPP: mice, blockade of nicotine-induced CPP
[14] = mice, antagonism of acute nicotine, parentheses: confidence limits

T1 sequence (Q01959 whole entry): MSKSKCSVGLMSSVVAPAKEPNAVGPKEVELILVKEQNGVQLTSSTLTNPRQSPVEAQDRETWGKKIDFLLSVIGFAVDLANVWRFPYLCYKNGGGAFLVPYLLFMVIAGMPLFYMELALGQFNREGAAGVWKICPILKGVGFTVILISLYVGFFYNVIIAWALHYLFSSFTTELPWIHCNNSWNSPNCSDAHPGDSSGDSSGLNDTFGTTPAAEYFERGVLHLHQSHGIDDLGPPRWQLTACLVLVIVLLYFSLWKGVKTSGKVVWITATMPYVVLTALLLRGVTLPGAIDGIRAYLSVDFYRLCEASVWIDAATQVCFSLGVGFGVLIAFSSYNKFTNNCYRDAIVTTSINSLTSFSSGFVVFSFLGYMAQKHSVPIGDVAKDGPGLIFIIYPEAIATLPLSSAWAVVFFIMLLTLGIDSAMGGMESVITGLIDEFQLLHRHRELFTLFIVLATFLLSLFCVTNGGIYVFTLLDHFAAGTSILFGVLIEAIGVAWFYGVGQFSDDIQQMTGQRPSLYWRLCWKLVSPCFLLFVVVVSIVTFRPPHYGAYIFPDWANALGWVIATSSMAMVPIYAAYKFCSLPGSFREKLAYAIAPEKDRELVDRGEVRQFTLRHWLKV

Row | Compound | ED50 [6] [mg/kg] | IC50 [7] [µM] | ED50 [8] [mg/kg] | ED50 [9] [mg/kg] | ED50 [10] [mg/kg] | IC50 (α3β4*-nAChR) [nM] | IC50 (α4β4-nAChR) [µM] | IC50 (human DAT [12]) [nM] | IC50 (human NET) [nM] | IC50 (α4β2-nAChR) [µM] | also measured
1 | C[C@H]1NC(C)(C)CO[C@]1(O)c1cccc(Cl)c1 [(R,R)-4a, (R,R)-2-(3'-chlorophenyl)-3,5,5-trimethylmorpholine-2-ol] | – | – | – | – | – | – | – | – | – | – | Monoamine Uptake Inhibition IC50 [3H]DA (human DAT [1]): inactive; AD50 Hot-plate [2]: 10.3 (5.7–17.1) mg/kg; AD50 Hypothermia [3]: IA (IA = AD50 > 20 mg/kg); AD50 Tail-flick [4]: 2.5 (1.2–3.6) mg/kg; AD50 Locomotion [5]: IA (IA = AD50 > 20 mg/kg)
2 | C[C@H]1NC(C)(C)CO[C@@H]1c1cccc(Cl)c1 [(R,R)-5a, (R,R)-2-(3'-Chlorophenyl)-3,5,5-trimethylmorpholine] | > 20 | 9.4 | 3.9 | > 20 | 1.26 | – | – | – | – | – | –
3 | C[C@@H]1NC(C)(C)CO[C@@]1(O)c1cccc(Cl)c1 [(S,S)-4a, (S,S)-2-(3'-chlorophenyl)-3,5,5-trimethylmorpholine-2-ol] | – | – | – | – | – | – | – | – | – | – | AD50 CPP (nicotine-induced CPP [11]): 0.1 mg/kg; AD50 Hot-plate [2]: 1.0 (0.2–2.2) mg/kg; AD50 Tail-flick [4]: 0.2 (0.06–0.7) mg/kg; AD50 Locomotion [5]: 0.9 (0.2–5.7) mg/kg; Potency as functional antagonist of α4β2-nAChR, higher than (α4β2-nAChR; relative to (R,R)-4a): ~ 10 fold
4 | C[C@@H]1NC(C)(C)CO[C@H]1c1cccc(Cl)c1 [(S,S)-5a, (S,S)-2-(3'-Chlorophenyl)-3,5,5-trimethylmorpholine] | > 20 | – | > 20 | > 20 | 0.036 | – | – | – | – | – | AD50 Hypothermia [6, 14]: inactive; AD50 Hot-plate [8, 14]: inactive; AD50 Tail-flick [10]: 0.036 (0.012–0.1) mg/kg; More potent in the tail-flick test [10]: 5.5 times
5 | C[C@@H]1NC(C)(C)CO[C@H]1c1cccc(F)c1 [(S,S)-5b, (S,S)-2-(3’-Fluorophenyl)-3,5,5-trimethylmorpholine] | > 20 | 34 | > 20 | 4.7 | 0.02 | 5600 | 55 | 61 ± 20 | 32 ± 3 | 23 | Decrease in potency for inhibition of 5HT uptake (human SERT): 12 fold; More potent as DA uptake inhibitor (human DAT [12]; compared to (S,S)-4a): 10 fold; Increase in potency for inhibition of DA uptake (human DAT [12]): 3.7 fold; More potent as NE uptake inhibitor (human NET; compared to (S,S)-4a): 5.6 fold; Increase in potency for inhibition of NE uptake (human NET; relative to (S,S)-5a): 3.2 fold
6 | C[C@@H]1NC(C)(C)CO[C@H]1c1cccc(Br)c1 [(S,S)-5c, (S,S)-2-(3'-Bromophenyl)-3,5,5-trimethylmorpholine] | > 20 | 7.3 | > 20 | – | 0.006 | 1400 | 11 | 44 ± 3 | 150 ± 20 | 12 | More potent at α3β4*-nAChR (α3β4*-nAChR; relative to (S,S)-5a): ~ 2 fold; Increase in potency for inhibition of DA uptake (human DAT [12]): 5 fold; AD50 Locomotion [9]: 2.1 (0.9–4.8) mg/kg; More potent in the tail-flick test [10]: ~ 33 times
7 | C[C@H]1[C@H](c2cccc(Cl)c2)OCC(C)(C)N1C [(S,S)-5d, (S,S)-2-(3'-Chlorophenyl)-3,4,5,5-tetramethylmorpholine] | > 20 | 21 | > 20 | 3.8 | 0.13 | 2800 | 23 | 230 ± 60 | 170 ± 20 | 16 | –
8 | CCN1[C@@H](C)[C@H](c2cccc(Cl)c2)OCC1(C)C [(S,S)-5e, (S,S)-2-(3'-Chlorophenyl)-4-ethyl-3,5,5-trimethylmorpholine] | > 20 | 14 | > 20 | > 20 | 0.029 | 790 | 6.4 | 44 ± 9 | 24 ± 8 | 7.2 | AD50 CPP (nicotine-induced CPP [13]): 0.025 mg/kg; More potent in blocking nicotine-induced CPP (nicotine-induced CPP [13]; relative to (S,S)-4a): 4 fold
9 | CCCN1[C@@H](C)[C@H](c2cccc(Cl)c2)OCC1(C)C [(S,S)-5f, (S,S)-2-(3'-Chlorophenyl)-3,5,5-trimethyl-4-propylmorpholine] | > 20 | 5.5 | > 20 | > 20 | 0.056 | 980 | 5.8 | 61 ± 20 | 13 ± 3.6 | 12 | AD50 CPP (nicotine-induced CPP [13]): 0.03 mg/kg
10 | CC[C@@H]1NC(C)(C)CO[C@H]1c1cccc(Cl)c1 [(S,S)-5g, (S,S)-2-(3'-Chlorophenyl)-3-ethyl-5,5-dimethylmorpholine] | 2.5 | 13 | 9.6 | 2.7 | 0.018 | 5600 | 15 | 23 ± 5 | 19 ± 3 | 14 | AD50 Tail-flick [10]: 0.018 (0.009–0.03) mg/kg
11 | CCC[C@@H]1NC(C)(C)CO[C@H]1c1cccc(Cl)c1 [(S,S)-5h, (S,S)-2-(3'-Chlorophenyl)-5,5-dimethyl-3-propylmorpholine] | > 20 | 5 | > 20 | 0.49 | 0.017 | 3100 | 8 | 6 ± 1 | 9 ± 2 | 9.5 | AD50 Locomotion [9]: 0.49(0.3–6.6) mg/kg; AD50 Tail-flick [10]: 0.017 (0.002–0.15) mg/kg
12 | CC(NC(C)(C)C)C(=O)c1cccc(Cl)c1 (stereo not drawn) [compound 2, bupropion] | – | – | – | – | – | – | – | – | – | – | AD50 CPP (nicotine-induced CPP [11]): 0.35 mg/kg; AD50 Hot-plate [2]: 15 (6–19) mg/kg; AD50 Hypothermia [3]: 9.2 (4–23) mg/kg; AD50 Locomotion [5]: 4.9 (0.9–46) mg/kg
